Sampled rows, rich in hits. Any-hit rate of the full collection: about 5.2%.
M18AAP inhibitor – blocks P. falciparum M18 aspartyl aminopeptidase. hit rate 1.2% among 290,000. AID 1822. inhibition, % at 7.35 µM. recombinant PfM18AAP, H-Glu-NHMec fluorogenic cleavage;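 active = inhibition above the campaign mean inhibition over all tested compounds plus 3 SD, cut at about 28% in these data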
ALR H2O2 inh – human ALR oxidase inhibition via reduced H2O2 | P55789 | purified ALR, DTT oxidation, H2O2 HRP-luminol luminescence | inhibition, % (concentration not given with the values) | hit rate 3.8% among 290,000 | AID 485317;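 active = mean replicate inhibition above about 79%, with every replicate also reaching it, limit read from the data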
Target sequence (P55789 whole entry, looked up): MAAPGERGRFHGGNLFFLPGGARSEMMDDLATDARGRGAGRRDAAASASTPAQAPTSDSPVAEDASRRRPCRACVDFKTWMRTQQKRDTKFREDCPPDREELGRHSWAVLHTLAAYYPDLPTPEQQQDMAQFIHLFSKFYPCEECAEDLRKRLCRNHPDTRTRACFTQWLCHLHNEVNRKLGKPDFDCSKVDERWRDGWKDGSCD
NS3 helicase inh – inhibitors of Hepatitis C virus NS3 helicase; NS3 helicase DNA unwinding, Cy5 molecular beacon fluorescence; inhibition, % at 10.9 µM; hit rate 0.56% among 290,000; AID 1800;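 active = inhibition above the mean of all tested compounds plus 3 SD, set per campaign, cut at about 35% in these data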
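Test system: hepatitis C virus NS3 helicase domain fragment enzyme. Also added: annealed dual-labelled DNA beacon duplex, ATP-started. Timing: 60 min unwinding reaction at 25 °C after ATP addition. Technique: Cy5 fluorescence. Measure: % inhibition of unwinding.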
ZTA DNA inh – blocks Epstein-Barr virus ZTA, an EBNA-1 counter-screen. P03206. ZTA-DNA binding, fluorescence polarization. inhibition, % at 11 µM. hit rate 0.15% among 320,000; in the data active = inhibition above about 33%
Target sequence (P03206 whole entry, looked up): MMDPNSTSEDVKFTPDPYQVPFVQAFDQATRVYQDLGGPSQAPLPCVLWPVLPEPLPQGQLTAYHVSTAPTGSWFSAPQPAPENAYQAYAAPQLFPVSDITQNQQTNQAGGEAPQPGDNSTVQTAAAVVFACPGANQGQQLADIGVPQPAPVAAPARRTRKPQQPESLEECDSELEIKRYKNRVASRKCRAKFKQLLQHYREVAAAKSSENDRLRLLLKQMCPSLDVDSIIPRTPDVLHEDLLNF
HCV core dimer – HCV core protein dimerization inhibition; TR-FRET GST/Flag-core106 dimerization, 1536-well; inhibition, % at 5 µM; hit rate 0.33% among 300,000;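 active = inhibition above the mean of all tested compounds plus 3 SD, set per screening campaign, cut at about 45% in these data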
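Material: Tagged HCV core106 pair (GST and Flag) | Amount: GST-core106 13.5 nM, Flag-core106 17 nM | Medium: KF-containing HEPES buffer, pH 7.45, DTT, CHAPS, BSA | Reagent: Eu donor and XL665 acceptor anti-tag antibodies | Schedule: 4 h at 22.5 °C | Technique: Time-resolved FRET, ex 340 nm, em 617 and 671 nm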
EBNA-1 inh – blocks EBNA-1 binding to DNA | EBNA-1 DNA binding, fluorescence polarization | inhibition, % at 14.8 µM | hit rate 0.34% among 300,000; in the data active = inhibition above about 28%
Large screens that a line does not name were inactive.

CCOC(=O)c1ccc(Oc2cn[nH]c2-c2ccc(O)cc2O)cc1	ALR H2O2 inh inconclusive
C/C(N)=C(/C#N)C(=O)COC(=O)c1cc2c(s1)CCC(C)C2 (stereo not drawn)	ALR H2O2 inh 96
COc1ccc(NC(=O)CSc2nnc(NC(=O)C3CC3)s2)cc1OC	none
CN1C(=O)NC(c2ccc(Cl)cc2)C2=C1CC(C)(C)CC2=O (stereo not drawn)	ALR H2O2 inh 94
C=CCOc1ccc(CNCc2cccnc2)cc1OCC	ALR H2O2 inh 94.4
CC(=O)NS(=O)(=O)c1ccc(NC(=O)c2cc(-c3ccc(C)cc3)nc3ccccc23)cc1	ALR H2O2 inh 97.8
CCCCC(CCC(=O)O)(C(=O)OCC)c1csc(Nc2ccccc2)n1 (stereo not drawn)	ALR H2O2 inh 95.8
CC(C)[C@H](N)C(=O)N1CCC(C(=O)N[C@@H](Cc2ccccc2)C(=O)NCc2ccc(F)cc2)CC1	none
CCOC(=O)C1CCN(S(=O)(=O)c2cccc(-c3cn4cccnc4n3)c2)CC1	ALR H2O2 inh 98
O=C1c2ccccc2C(Nc2ccc(F)c(Cl)c2)N1Cc1ccco1 (stereo not drawn)	none
Cc1cc(Nc2ccc(Cl)cc2)n(-c2ccccc2)n1	ALR H2O2 inh 98
O=c1cc(O)n(C2CCCCCC2)c(=O)[nH]1	none
Cc1cc(N2CCN(c3ccccc3)CC2)nc(N)n1	ALR H2O2 inh 98
COc1ccc(N)cc1-n1c(C)ccc1C	none
Cc1cc2c(cc(C(=O)O)n2C)s1	ALR H2O2 inh 79
CC(=O)NN1C(=O)/C(=C2/Sc3ccc(Cl)cc3N2C)SC1=S	none
Cc1cc(-c2ccccc2)nc(N/N=C/c2ccc([N+](=O)[O-])cc2)n1	none
Oc1ccccc1CNc1ccc2c(c1)OCCO2	ALR H2O2 inh 99
Cc1csc(NC(=O)CSc2nnc(-c3cc(C)on3)o2)n1	ALR H2O2 inh 94
Cc1cc(=O)[nH]c2sc(C(=O)N3c4ccccc4CC3C)c(N)c12 (stereo not drawn)	ALR H2O2 inh 97.9 (no result: M18AAP inhibitor, NS3 helicase inh, ZTA DNA inh, HCV core dimer, EBNA-1 inh)
CN(C)S(=O)(=O)c1cc(NC(=O)CN2CCN(c3ccccc3O)CC2)ccc1Cl	ALR H2O2 inh 98
Cc1cc(C)c2oc(C(=O)Nc3ccc(S(=O)(=O)Nc4nccs4)cc3)cc(=O)c2c1	none
COc1ccc([C@@H]2CC(=O)c3c(O)cc(O)cc3O2)cc1O	none (no result: M18AAP inhibitor, NS3 helicase inh)
O=C1CC(NNC(=O)c2cccc(F)c2)C(=O)N1 (stereo not drawn)	ALR H2O2 inh 92.2
CCN(C(=O)Nc1cccc(Cl)c1)c1ccccc1	none (no result: ZTA DNA inh, HCV core dimer, EBNA-1 inh)
O=C(NNc1ccc(-c2csnn2)cc1)c1cc(Cl)cc(Cl)c1	none
O=C1c2cc(O)c(O)cc2S(=O)(=O)C1c1ccccc1 (stereo not drawn)	ALR H2O2 inh 99 (no result: M18AAP inhibitor, NS3 helicase inh)
CCC(NC(=O)CN1CCN(C(=O)c2cccs2)CC1)c1ccc(C)cc1 (stereo not drawn)	none (no result: M18AAP inhibitor, NS3 helicase inh, HCV core dimer, EBNA-1 inh)
Cc1ccc(NC(=O)CSc2nc(N)cc(=O)[nH]2)cc1Cl	ALR H2O2 inh 95.3
COc1ccc(/C=C(/C(=O)c2ccc(Cl)cc2Cl)n2cncn2)cc1	ALR H2O2 inh 95.3
COc1ccc(CNC(=O)CS(=O)Cc2nc(-c3ccc(OC)c(OC)c3)oc2C)cc1 (stereo not drawn)	ALR H2O2 inh 99
CC(/C=C1\SC(=S)N(NS(=O)(=O)c2ccccc2)C1=O)=C\c1ccccc1	ALR H2O2 inh 98
O=C(O)c1ccc(CSCc2ccco2)cc1	ALR H2O2 inh 97
C(=N\Nc1nc(-c2ccccc2)cs1)/c1cccs1	none
Cc1ccc(C)c(S(=O)(=O)Nc2ccc(O)c3ccccc23)c1	ALR H2O2 inh 85.4
COc1ccc(OCC(O)CN2CC(C)OC(C)C2)cc1 (stereo not drawn)	none
N#Cc1ccccc1OCC(=O)NCC(c1cccs1)N1CCOCC1 (stereo not drawn)	none
CC1CN(c2nc3ccccc3nc2NS(=O)(=O)c2ccccc2)CC(C)O1 (stereo not drawn)	none (no result: M18AAP inhibitor, NS3 helicase inh, ZTA DNA inh, HCV core dimer, EBNA-1 inh)
CCN(CC)Cc1c(C(=O)N/N=C/c2cccc(OCc3cccc(Cl)c3)c2)nnn1-c1nonc1N	none
CCN(CC)c1ccc2c(C)c(CO)c(=O)oc2c1	ALR H2O2 inh 99.3
Cc1cc(Nc2nc3ccccc3nc2Cl)n(-c2ccccc2)n1	ALR H2O2 inh 96
Nc1nc2c(nc(N3CCCCC3)n2[C@@H]2O[C@H](CO)[C@@H](O)[C@H]2O)c(=O)[nH]1	none
Cc1oc(-c2ccccc2Cl)nc1CS(=O)(=O)CC(=O)NCCc1ccccc1	none
CCOC(=O)[C@H]1NN=C(C(=O)OC)[C@@H]1c1ccccc1	none (no result: ALR H2O2 inh)
COc1ccccc1-n1cc(-c2ccccc2)[nH]c1=S	none
Cc1ccc(NC(=O)CSc2nc(N)c(-c3ccccc3)c(=O)[nH]2)cc1Cl	ALR H2O2 inh 98.2
COc1cc(NC(=O)c2ccc3c(SCC(=O)O)c4c(nc3c2)CCC4)cc(OC)c1OC	none
O=C(CCc1ccncc1)N1CCCC(Nc2ccc(F)c(F)c2)C1 (stereo not drawn)	ALR H2O2 inh 95
Oc1cccc(/C=N/n2c(C3CCCCC3)n[nH]c2=S)c1	none
Cc1ccc(C)c(NC(=O)CSc2n[nH]c(-c3ccncc3)n2)c1	none
CN(C)c1ccc(NS(=O)(=O)c2cc(Cl)ccc2Cl)cc1	ALR H2O2 inh 99
COc1ccc(Br)cc1CNC(=O)c1ccc2c(c1)N(C)CCS2	none
Cc1cccn2cc(-c3c[nH]c4ccccc34)nc12	ALR H2O2 inh 98
O=C1NN(c2ccccc2)C(=O)/C1=C\c1ccc2c(c1)OCO2	M18AAP inhibitor 29.0
O=C(O)c1ccc(CSc2n[nH]c(-c3ccco3)n2)cc1	NS3 helicase inh 36
CC1CCCC(NC(=O)COC(=O)c2ccc(Cl)nc2)C1C (stereo not drawn)	none (no result: M18AAP inhibitor, ALR H2O2 inh, NS3 helicase inh, HCV core dimer, EBNA-1 inh)
Cc1cc(C)n(CCNC(=O)c2ccc3c(c2)OCO3)n1	none
CC1(C)CC(=O)C2=C(C1)Nc1cc3c(cc1C2c1ccc(F)cc1)OCO3 (stereo not drawn)	ALR H2O2 inh 98
CC(=O)Nc1ccc(NC(=O)CSc2nnc(C)c(=O)[nH]2)cc1	ALR H2O2 inh 98.3
CC(=O)N/C(=C\c1ccccc1)C(=O)OC(C)C(=O)Nc1ccccc1F (stereo not drawn)	none (no result: M18AAP inhibitor, ALR H2O2 inh, NS3 helicase inh, HCV core dimer, EBNA-1 inh)
COc1ccc(S(=O)(=O)N2CCOCC2)cc1NC(=O)CSc1n[nH]c(C(C)C)n1	none
COc1ccc(-c2nc(CS(=O)(=O)CC(=O)NCc3cccc(OC)c3OC)c(C)o2)cc1	none
CCn1c(-c2ccccc2)csc1=Nc1ccc(O)cc1	ALR H2O2 inh 99
Cc1ccc(O)c(C=Nc2ccc3[nH]ncc3c2)c1	ALR H2O2 inh inconclusive
CC1CCN(C(=O)COc2ccc(Nc3ccccc3)cc2)CC1	ALR H2O2 inh 88
CNC(=S)N1CCN(c2cccc(OC)c2)CC1	ALR H2O2 inh 99.0
Cc1cccc(N2CCN(S(=O)(=O)c3ccc4c(c3)C(C)(C)C(=O)N4C)CC2)c1C	HCV core dimer 47
COc1ccc(NC2CCCN(C(=O)CCCn3cncn3)C2)cc1OC (stereo not drawn)	ALR H2O2 inh 94
Cc1ccc(NC(=O)COc2coc(CN3CCN(c4ccccc4)CC3)cc2=O)cc1	none (no result: M18AAP inhibitor, NS3 helicase inh)
Cc1ccc(CSc2ccc(-c3ccco3)nn2)cc1	none
COc1cc(C(=O)N/N=C/c2ccc(OC(=O)c3cccc(C)c3)c(OC)c2)ccc1O	none
COc1cccc(CN2CC(C(=O)NCCc3ccccc3C(F)(F)F)CCC2=O)c1 (stereo not drawn)	none
